Active and inactive are the calls of the source. No cut-off for these calls is given here.

The results in this text go back to ChEMBL document CHEMBL1177821, “Structure-activity relationships and hepatic safety risks of thiazole agonists of the thrombopoietin receptor” (Bioorg Med Chem Lett, 2010).

The target of one data set is T1, Thrombopoietin receptor (Homo sapiens, UniProt P40238).
T1 sequence (P40238 whole entry): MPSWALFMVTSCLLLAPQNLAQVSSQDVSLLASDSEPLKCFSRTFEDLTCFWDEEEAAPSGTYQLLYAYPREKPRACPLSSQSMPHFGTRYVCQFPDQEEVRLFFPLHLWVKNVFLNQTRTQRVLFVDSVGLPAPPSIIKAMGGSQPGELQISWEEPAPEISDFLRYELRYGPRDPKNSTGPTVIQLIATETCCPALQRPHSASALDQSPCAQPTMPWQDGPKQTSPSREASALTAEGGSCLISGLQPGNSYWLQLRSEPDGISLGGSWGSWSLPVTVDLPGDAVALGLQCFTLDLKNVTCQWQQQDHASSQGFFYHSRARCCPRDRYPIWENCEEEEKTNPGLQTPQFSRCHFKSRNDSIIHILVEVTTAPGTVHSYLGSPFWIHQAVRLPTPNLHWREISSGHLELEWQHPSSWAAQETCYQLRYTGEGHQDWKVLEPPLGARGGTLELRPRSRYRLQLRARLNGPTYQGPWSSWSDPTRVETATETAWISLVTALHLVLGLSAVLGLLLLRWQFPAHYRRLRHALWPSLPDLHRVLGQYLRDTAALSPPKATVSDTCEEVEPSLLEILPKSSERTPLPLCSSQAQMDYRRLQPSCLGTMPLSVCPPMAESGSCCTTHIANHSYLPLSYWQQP
Kind of data set: Agonist activity at human TPO receptor expressed in murine BaF3 cells.

Data set [1] deals with Rattus norvegicus. The data set is described as follows: Toxicity in rat assessed as elevation of AST level at 50 mg/kg, po. The data set is classed as organism-based. Also on record: dose 50 mg/kg, route oral. As to conditions: in vivo. The method in brief: (§1)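 Single oral doses of 50, 250 or 500 mg/kg given to rats, each study with its own control group. Mean serum AST and ALT (IU/L) measured. Histopathology of liver also examined.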

Data set [2] concerns Rattus norvegicus. Kind of data set: Toxicity in rat assessed as elevation of AST level at 250 mg/kg, po. Type of data set: organism-based. Details: dose 250 mg/kg, route oral. The note with it: in vivo. In outline:
as §1

Data set [3] concerns Rattus norvegicus. Kind of data set: Toxicity in rat assessed as elevation of AST level at 500 mg/kg, po. Type of data set: organism-based. Also on record: dose 500 mg/kg, route oral. The note with it: in vivo. The method in brief: as §1
For data set [4], the system named is Rattus norvegicus. The data set is described as follows: Toxicity in rat assessed as elevation of ALT level at 50 mg/kg, po. The data set is classed as organism-based. Details: dose 50 mg/kg, route oral. The note with it: in vivo. In outline: as §1
The subject of data set [5] is Rattus norvegicus. Kind of data set: Toxicity in rat assessed as elevation of ALT level at 250 mg/kg, po. The data set is classed as organism-based. Details: dose 250 mg/kg, route oral. The note with it: in vivo. In outline:
as §1

The test system of data set [6] is Rattus norvegicus. Kind of data set: Toxicity in rat assessed as elevation of ALT level at 500 mg/kg, po. The data set is classed as organism-based. Details: dose 500 mg/kg, route oral. As to conditions: in vivo. The method in brief: as §1
A short description of data set [7]: Cmax in rat at 50 mg/kg, po. Type of data set: ADME, organism-based. Also on record: dose 50 mg/kg, route oral. The note with it: in vivo. The method in brief: (§2)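 Rats given single oral doses of 50, 250 or 500 mg/kg, with a separate vehicle control group in each study. Mean Cmax (µg/mL) and mean AUC0–24 (µg h/mL) taken as total (bound plus unbound) plasma concentrations.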

A short description of data set [8]: AUC (0 to 24 hrs) in rat at 50 mg/kg, po. Type of data set: ADME, organism-based. Also on record: time < 24 hr, dose 50 mg/kg, route oral. The note with it: plasma. The method in brief: as §2
Data set [9] can be described thus: Cmax in rat at 250 mg/kg, po. Also on record: dose 250 mg/kg, route oral. The note with it: in vivo. The data set is classed as ADME, organism-based. In outline: as §2
Data set [10] can be described thus: AUC (0 to 24 hrs) in rat at 250 mg/kg, po. Type of data set: ADME, organism-based. Details: time < 24 hr, dose 250 mg/kg, route oral. As to conditions: plasma. In outline:
as §2

Data set [11] can be described thus: Cmax in rat at 500 mg/kg, po. The data set is classed as ADME, organism-based. Details: dose 500 mg/kg, route oral. The note with it: in vivo. The method in brief: as §2
A short description of data set [12]: AUC (0 to 24 hrs) in rat at 500 mg/kg, po. The data set is classed as ADME, organism-based. Details: time < 24 hr, dose 500 mg/kg, route oral. The note with it: plasma. In outline: as §2
The species entered for data set [13] is Mus musculus. The data set is described as follows: Increase of platelets level in human TPO receptor transgenic mouse measured after 6 days. The data set is classed as functional, organism-based. The method in brief: (§3)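 Human TPO receptor transgenic mice (knock-out/human knock-in of receptor exons 8–10, spanning the transmembrane domain) and wild-type mice given compound on days 0 and 1. Platelets counted on day 6.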

Data set [14] deals with Rattus norvegicus. Kind of data set: Toxicity in rat assessed as histopathological changes at 10 to 150 mg/kg, po after 4 days. The data set is classed as organism-based. Details: dose 10-150 mg/kg, route oral. The note with it: in vivo, 96 h. In outline: (§4)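 Rats dosed orally once daily for four days at 10, 50 or 150 mg/kg, four animals per dose. Clinical pathology including ALT and bilirubin checked on days 1 and 5. Histopathology examined.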

Data set [15] has as its system Rattus norvegicus. The data set is described as follows: Toxicity in rat assessed as change in clinical pathology at 10 to 150 mg/kg, po after 4 days. The data set is classed as organism-based. Also on record: dose 10-150 mg/kg, route oral. As to conditions: in vivo, 96 h. The method in brief: as §4
Data set [16] is filed under the species Mus musculus. The data set is described as follows: Increase of platelets level in mouse measured after 6 days. The data set is classed as functional, organism-based. The method in brief: as §3

On Thrombopoietin receptor, `CC(C)Cc1cc(-c2nc(NC(=O)c3cnc(N4CCC(C(=O)O)CC4)c(Cl)c3)sc2F)ccc1F` registered an EC50 of 58 nM.
The same measure, in the same setting: the figure for `CCCc1sc(NC(=O)c2cnc(N3CCC(C(=O)O)CC3)c(Cl)c2)nc1-c1ccc(F)c(C(F)(F)F)c1` is 130 nM.
`O=C(Nc1nc(-c2ccc(F)c(C(F)(F)F)c2)ns1)c1cnc(N2CCC(C(=O)O)CC2)c(Cl)c1` had an EC50 at Thrombopoietin receptor of 574 nM.
Same read-out and setting: the figure for `O=C(Nc1nc(-c2ccc(F)c(C(F)(F)F)c2)cs1)c1cnc(N2CCC(C(=O)O)CC2)c(Cl)c1` is 100 nM; for `O=C(Nc1nc(-c2ccc(F)c(OC(F)(F)F)c2)c(F)s1)c1cnc(N2CCC(C(=O)O)CC2)c(Cl)c1` it is 620 nM; for `O=C(Nc1nc(-c2ccc(F)c(OCC(F)(F)F)c2)c(F)s1)c1cnc(N2CCC(C(=O)O)CC2)c(Cl)c1` it is 950 nM.
On the same count and under the same terms, as for `CCCCc1cc(-c2nc(NC(=O)c3cnc(N4CCC(C(=O)O)CC4)c(Cl)c3)sc2F)ccc1F`, the figure is 220 nM.
On to `O=C(Nc1nc(-c2cccc(C(F)(F)F)c2F)cs1)c1cnc(N2CCC(C(=O)O)CC2)c(Cl)c1`, for which the Activity with Rattus norvegicus [1] worked out at 1937 IU/L; in the data set with Rattus norvegicus [2], 2952 IU/L; with Rattus norvegicus [3], 3495 IU/L; with Rattus norvegicus [4], 442 IU/L; with Rattus norvegicus [5], 450 IU/L; with Rattus norvegicus [6], 579 IU/L. The Activity result with Rattus norvegicus [14] and with Rattus norvegicus [15] was “Non-toxic” throughout. Besides, the Cmax – broadly, the maximum level reached in the sampled fluid or tissue – was 20000 ng/mL in data set [7], 48000 ng/mL in [9] and 84000 ng/mL in data set [11]. The AUC(0-t) (in general, the area under the concentration-time curve up to a stated or last time point) at 24 h in data set [8] was determined as 84 µg·h/mL; in data set [10], 832 µg·h/mL; in data set [12], 1490 µg·h/mL. The molecule further registered an EC50 in the data set filed under Mus musculus [13] of 27 µg·h/mL. Also, in the data set filed under Mus musculus [16], the result was inactive.
In turn, `CCc1sc(NC(=O)c2cnc(N3CCC(C(=O)O)CC3)c(Cl)c2)nc1-c1ccc(F)c(C(F)(F)F)c1` displayed an EC50 at Thrombopoietin receptor of 160 nM.
On the same count and under the same terms, as for `O=C(Nc1ccn(-c2cccc(C(F)(F)F)c2F)n1)c1cnc(N2CCC(C(=O)O)CC2)c(Cl)c1`, the figure is more than 811 nM; as for `O=C(Nc1nc(-c2ccc(F)c(Br)c2)c(F)s1)c1cnc(N2CCC(C(=O)O)CC2)c(Cl)c1`, 670 nM; as for `O=C(Nc1nc(-c2ccc(F)c(C(F)(F)F)c2)c(Cl)s1)c1cnc(N2CCC(C(=O)O)CC2)c(Cl)c1`, 86 nM.
Turning to `O=C(Nc1nc(-c2ccc(F)c(C(F)(F)F)c2)c(F)s1)c1cnc(N2CCC(C(=O)O)CC2)c(Cl)c1`, the EC50 in the data set filed under Mus musculus [13] came to 7 µg·h/mL; at Thrombopoietin receptor it was 89 nM. Further, the Activity result in the data set on Rattus norvegicus [14] and in the data set on Rattus norvegicus [15] was “Non-toxic” each time. Further, the result in the data set filed under Mus musculus [16] was inactive.
Consider `O=C(Nc1nc(-c2ccc(Cl)c(Cl)c2)c(F)s1)c1cnc(N2CCC(C(=O)O)CC2)c(Cl)c1`, for which the EC50 at Thrombopoietin receptor is more than 1000 nM.
Same read-out and setting: the figure for `N#Cc1sc(NC(=O)c2cnc(N3CCC(C(=O)O)CC3)c(Cl)c2)nc1-c1ccc(F)c(C(F)(F)F)c1` is more than 898 nM.
The molecule `O=C(Nc1nc(-c2ccc(F)c(Cl)c2)c(F)s1)c1cnc(N2CCC(C(=O)O)CC2)c(Cl)c1` gave an EC50 on Thrombopoietin receptor of 480 nM.
On the same count and under the same terms, the figure for `CCOCc1cc(-c2nc(NC(=O)c3cnc(N4CCC(C(=O)O)CC4)c(Cl)c3)sc2F)ccc1F` is more than 970 nM; for `Cc1sc(NC(=O)c2cnc(N3CCC(C(=O)O)CC3)c(Cl)c2)nc1-c1ccc(F)c(C(F)(F)F)c1` it is 66 nM; for `O=C(Nc1nc(-c2cccc(C(F)(F)F)c2F)c(F)s1)c1cnc(N2CCC(C(=O)O)CC2)c(Cl)c1` it is 702 nM.
